The text below walks through data of ChEMBL document CHEMBL5661964, “Selective in vivo and in vitro effects of a small molecule inhibitor of cyclin-dependent kinase 4” (J Natl Cancer Inst, 2001).

Assay [1] concerns HCT-116. Description: Antitumor activity against human HCT-116 cells xenografted in nude mouse assessed as decrease tumor volume at 75 mg/kg, iv administered once per week measured after 29 days. Conditions: time 29.0 day. Type of assay: functional, organism-based. Summed up:
(§1)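 Female BALB/c nu/nu mice (19–21 g) received 0.1 mL of HCT116 suspension (1 × 10^7 viable cells/mL, Hanks' buffer) s.c. At day 20 (tumours ~100 mm3), they were randomised into groups of eight. Dosing was i.v. via lateral tail vein at 10 mL/kg for 29 days. Blinded caliper volumes (L × W² × π/6) were taken every 2–4 days. Comparison to […] vehicle controls used one-way ANOVA/Dunnett; log-volume slopes gave growth rate.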

Assay [2] deals with HCT-116. Description: Antitumor activity against human HCT-116 cells xenografted in nude mouse assessed as decrease tumor growth at 75 mg/kg, iv administered once per week measured after 29 days. Type of assay: functional, organism-based. Conditions: time 29.0 day. Summed up: as §1
A general note: In xenograft studies the graft and the host belong to different species.

Active and inactive are the calls of the source. The rule behind the calls is not given here.

For `O=c1[nH]cc(F)c(=O)[nH]1`, the result in assay [1] and in assay [2] was Active.
